{"source": "ChEMBL document CHEMBL1143691", "about": "“Unusual naphthoquinone derivatives from the twigs of Avicennia marina” (2007)", "type_in_all_cases": "functional", "key": {"K562": {"test_system": "K562", "assay": "Antiproliferative activity against human K562 cells"}, "HeLa": {"test_system": "HeLa", "assay": "Cytotoxicity against human HeLa cells", "summary_of_the_method": "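Cytotoxicity in HeLa human cervix carcinoma cells (DSM ACC 57). Reported as CC50, the concentration that kills 50% of treated cells.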"}, "Mycolicibacterium aurum": {"test_system": "Mycolicibacterium aurum", "assay": "Antimicrobial activity against Mycobacterium aurum SB 66 by micro-broth dilution method", "summary_of_the_method": "(§1)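 MIC by microbroth dilution following National Committee for Clinical Laboratory Standards guidelines; values are the mean of three independent experiments. Ciprofloxacin served as the antibacterial reference and amphotericin B as the antifungal reference.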"}, "[1]": {"test_system": "Mycolicibacterium fortuitum", "assay": "Antimicrobial activity against Mycobacterium fortuitum B by micro-broth dilution method", "summary_of_the_method": "as §1"}, "[2]": {"test_system": "Mycolicibacterium smegmatis", "assay": "Antimicrobial activity against Mycobacterium smegmatis SG 987 by microbroth dilution method", "summary_of_the_method": "as §1"}, "Enterococcus faecalis": {"test_system": "Enterococcus faecalis", "assay": "Antimicrobial activity against vancomycin-resistant Enterococcus faecalis 1528 by micro-broth dilution method", "summary_of_the_method": "(§2)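 MIC determined by microbroth dilution following NCCLS (National Committee for Clinical Laboratory Standards) guidelines. Each value is the mean of three independent experiments.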"}, "L929": {"test_system": "L929", "assay": "Antiproliferative activity against mouse L929 cells"}, "Staphylococcus aureus": {"test_system": "Staphylococcus aureus", "assay": "Antimicrobial activity against methicillin-resistant Staphylococcus aureus 134/93 by micro-broth dilution method", "summary_of_the_method": "as §2"}, "Candida albicans": {"test_system": "Candida albicans", "assay": "Antimicrobial activity against Candida albicans BMSY 212 by micro-broth dilution method", "summary_of_the_method": "as §1"}, "Mycolicibacterium vaccae": {"test_system": "Mycolicibacterium vaccae", "assay": "Antimicrobial activity against Mycobacterium vaccae IMET 10670 by microbroth dilution method", "summary_of_the_method": "as §1"}}}
{"smiles": "CC(C)(O)c1cc2c(o1)C(=O)c1ccccc1C2=O", "note": "[AVICEQUINONE C]", "values": [{"measurement": "GI50", "setting": "K562", "value": 1.1, "unit": "µg/mL"}, {"measurement": "CC50", "setting": "HeLa", "value": 3.2, "unit": "µg/mL"}, {"measurement": "MIC", "setting": "Mycolicibacterium aurum", "value": 6.25, "unit": "µg/mL"}, {"measurement": "MIC", "setting": "[1]", "value": 12.5, "unit": "µg/mL"}, {"measurement": "MIC", "setting": "[2]", "value": 6.25, "unit": "µg/mL"}, {"measurement": "MIC", "setting": "Enterococcus faecalis", "value": 50, "unit": "µg/mL"}, {"measurement": "GI50", "setting": "L929", "value": 0.8, "unit": "µg/mL"}, {"measurement": "MIC", "setting": "Staphylococcus aureus", "value": 6.25, "unit": "µg/mL"}, {"measurement": "MIC", "setting": "Candida albicans", "value": 12.5, "unit": "µg/mL"}, {"measurement": "MIC", "setting": "Mycolicibacterium vaccae", "value": 6.25, "unit": "µg/mL"}]}
{"smiles": "COc1c2c(c(OC)c3ccccc13)O[C@H](C(C)(C)O)C2", "note": "[AVICENOL C]", "values": [{"measurement": "GI50", "setting": "K562", "value": "> 10", "unit": "µg/mL"}, {"measurement": "CC50", "setting": "HeLa", "value": "> 10", "unit": "µg/mL"}, {"measurement": "GI50", "setting": "L929", "value": "> 10", "unit": "µg/mL"}]}
{"smiles": "C[C@@H]1[C@H](O)[C@@H](C)/C=C/C=C/C=C/C=C/C=C/C=C/C=C/[C@H](O[C@@H]2O[C@H](C)[C@@H](O)[C@H](N)[C@@H]2O)C[C@@H]2O[C@](O)(C[C@@H](O)C[C@@H](O)[C@H](O)CC[C@@H](O)C[C@@H](O)CC(=O)O[C@H]1C)C[C@H](O)[C@H]2C(=O)O", "note": "[AMPHOTERICIN B]", "values": [{"measurement": "MIC", "setting": "Candida albicans", "value": "< 0.05", "unit": "µg/mL"}]}
{"smiles": "CC(=O)O[C@H]1C(=O)[C@@]2(C)[C@H]([C@H](OC(=O)c3ccccc3)[C@]3(O)C[C@H](OC(=O)[C@H](O)[C@@H](NC(=O)c4ccccc4)c4ccccc4)C(C)=C1C3(C)C)[C@]1(OC(C)=O)CO[C@@H]1C[C@@H]2O", "note": "[PACLITAXEL]", "values": [{"measurement": "GI50", "setting": "K562", "value": 0.01, "unit": "µg/mL"}, {"measurement": "CC50", "setting": "HeLa", "value": 0.01, "unit": "µg/mL"}, {"measurement": "GI50", "setting": "L929", "value": 0.1, "unit": "µg/mL"}]}
{"smiles": "COC(=O)c1ccccc1/C(OC)=C1/C[C@@H](C(C)(C)O)OC1=O", "note": "[AVICENNONE A]", "values": [{"measurement": "GI50", "setting": "K562", "value": "> 10", "unit": "µg/mL"}, {"measurement": "CC50", "setting": "HeLa", "value": "> 10", "unit": "µg/mL"}, {"measurement": "GI50", "setting": "L929", "value": "> 10", "unit": "µg/mL"}]}
{"smiles": "CC(C)(O)[C@H]1OC2=C(C(=O)c3ccccc3C2=O)[C@@H]1O", "note": "[AVICEQUINONE A]", "values": [{"measurement": "MIC", "setting": "Mycolicibacterium aurum", "value": 12.5, "unit": "µg/mL"}, {"measurement": "MIC", "setting": "[1]", "value": 12.5, "unit": "µg/mL"}, {"measurement": "MIC", "setting": "[2]", "value": 12.5, "unit": "µg/mL"}, {"measurement": "MIC", "setting": "Enterococcus faecalis", "value": 50, "unit": "µg/mL"}, {"measurement": "MIC", "setting": "Staphylococcus aureus", "value": 6.25, "unit": "µg/mL"}, {"measurement": "MIC", "setting": "Candida albicans", "value": 12.5, "unit": "µg/mL"}, {"measurement": "MIC", "setting": "Mycolicibacterium vaccae", "value": 12.5, "unit": "µg/mL"}]}
{"smiles": "O=C(O)c1cn(C2CC2)c2cc(N3CCNCC3)c(F)cc2c1=O", "note": "[CIPROFLOXACIN]", "values": [{"measurement": "MIC", "setting": "Mycolicibacterium aurum", "value": "< 0.05", "unit": "µg/mL"}, {"measurement": "MIC", "setting": "[1]", "value": 0.2, "unit": "µg/mL"}, {"measurement": "MIC", "setting": "[2]", "value": 0.4, "unit": "µg/mL"}, {"measurement": "MIC", "setting": "Enterococcus faecalis", "value": 0.8, "unit": "µg/mL"}, {"measurement": "MIC", "setting": "Staphylococcus aureus", "value": 12.5, "unit": "µg/mL"}, {"measurement": "MIC", "setting": "Mycolicibacterium vaccae", "value": 0.2, "unit": "µg/mL"}]}
{"smiles": "CC(C)(O)[C@@H]1CC2=C(O1)C(=O)c1ccccc1C2=O", "note": "[STENOCARPOQUINONE B]", "values": [{"measurement": "GI50", "setting": "K562", "value": 0.2, "unit": "µg/mL"}, {"measurement": "CC50", "setting": "HeLa", "value": 4.3, "unit": "µg/mL"}, {"measurement": "MIC", "setting": "Mycolicibacterium aurum", "value": 12.5, "unit": "µg/mL"}, {"measurement": "MIC", "setting": "[1]", "value": 25, "unit": "µg/mL"}, {"measurement": "MIC", "setting": "[2]", "value": 12.5, "unit": "µg/mL"}, {"measurement": "MIC", "setting": "Enterococcus faecalis", "value": 25, "unit": "µg/mL"}, {"measurement": "GI50", "setting": "L929", "value": 1.2, "unit": "µg/mL"}, {"measurement": "MIC", "setting": "Staphylococcus aureus", "value": 12.5, "unit": "µg/mL"}, {"measurement": "MIC", "setting": "Candida albicans", "value": 12.5, "unit": "µg/mL"}, {"measurement": "MIC", "setting": "Mycolicibacterium vaccae", "value": 6.25, "unit": "µg/mL"}]}
{"smiles": "COc1c2c(c(OC)c3ccccc13)[C@H](O)[C@@H](C(C)(C)O)O2", "note": "[AVICENOL A]", "values": [{"measurement": "GI50", "setting": "K562", "value": "> 10", "unit": "µg/mL"}, {"measurement": "CC50", "setting": "HeLa", "value": "> 10", "unit": "µg/mL"}, {"measurement": "GI50", "setting": "L929", "value": "> 10", "unit": "µg/mL"}]}
